# Assay results reported in ChEMBL document CHEMBL1142435, “Two-step synthesis of achiral dispiro-1,2,4,5-tetraoxanes with outstanding antimalarial activity, low toxicity, and high-stability profiles” (J Med Chem, 2008).
# Legend:
# [1] = system: Plasmodium falciparum; assay: Antimalarial activity against Plasmodium falciparum DD2; type: functional, organism-based
# [2] = system: Plasmodium falciparum; assay: Antimalarial activity against Plasmodium falciparum TM4; type: functional, organism-based
# [3] = system: Plasmodium falciparum; assay: Antimalarial activity against Plasmodium falciparum K1; type: functional, organism-based
# [4] = system: Plasmodium falciparum; assay: Antimalarial activity against Plasmodium falciparum PH3; type: functional, organism-based
# [5] = system: Plasmodium falciparum; assay: Antimalarial activity against Plasmodium falciparum HB3; type: functional, organism-based
# [6] = system: Plasmodium falciparum; assay: Antimalarial activity against Plasmodium falciparum GC03; type: functional, organism-based
# [7] = system: Plasmodium falciparum; assay: Antimalarial activity against Plasmodium falciparum V1/S; type: functional, organism-based; conditions: V1S
# [8] = system: Plasmodium falciparum; assay: Antimalarial activity against Plasmodium falciparum 3D7; type: functional, organism-based
# [9] = Chemical stability assessed as endoperoxide recovery after 8 hrs by iron degradation study; type: physicochemical; conditions: read-out: Stability
# Outline: (§1)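 Endoperoxide (1.0 equiv FeBr₂) was held in THF for 4, 8, 24 or 48 h. The residue was purified by flash column chromatography, and the percent recovery of starting endoperoxide was calculated.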
# [10] = Chemical stability assessed as endoperoxide recovery after 48 hrs by iron degradation study; type: physicochemical; conditions: read-out: Stability; outline: as §1
# [11] = Chemical stability assessed as endoperoxide recovery after 4 hrs by iron degradation study; type: physicochemical; conditions: read-out: Stability; outline: as §1
# [12] = Chemical stability assessed as endoperoxide recovery after 24 hrs by iron degradation study; type: physicochemical; conditions: read-out: Stability; outline: as §1
# [13] = Therapeutic index, ratio of TOX50 for rat H9c(2-1) cells to IC50 Plasmodium falciparum 3D7
# Outline: (§2)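 TOX₅₀ came from resazurin reduction, with single full dose-response curves over 10 independent concentrations. The index is TOX₅₀ divided by the IC₅₀ against the P. falciparum 3D7 isolate.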
# [14] = system: Salmonella typhimurium; assay: Genotoxicity against Salmonella Typhimurium TA 1535/pSK1002 assessed as induction of umu operon expression in presence of rat liver S9 fraction; type: toxicity, organism-based; conditions: salmonella enterica subsp. enterica serovar typhimurium
# Outline: (§3)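 SOS/umu assay with rat liver S9-mix for metabolic activation. Tester strains carry plasmid pSK1002 with a umuC-lacZ fusion, and induced β-galactosidase activity is the read-out. Positive controls checked strain response. The highest concentration tested was 50 µM.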
# [15] = Chemical stability in dichloromethane in presence of formic acid assessed as tetraoxane recovery after 7 days; type: physicochemical; conditions: dichloromethane with formic acid; read-out: Stability
# [16] = Chemical stability in dichloromethane assessed as tetraoxane recovery after 7 days; type: physicochemical; conditions: read-out: Stability
# [17] = Therapeutic index, ratio of TOX50 for human […] cells to IC50 Plasmodium falciparum 3D7; type: cell-based; outline: as §2
# [18] = Cytotoxicity against human […] cells by resazurin reduction assay; type: cell-based; conditions: read-out: TC50 (the source's name)
# Outline: (§4)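 Cytotoxicity was read by resazurin reduction. A single full dose-response curve was built from 10 independent drug concentrations to give TOX₅₀.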
# [19] = Therapeutic index, ratio of TOX50 for rat L6 cells to IC50 Plasmodium falciparum 3D7; type: cell-based; outline: as §2
# [20] = Therapeutic index, ratio of TOX50 for human MRC5 cells to IC50 Plasmodium falciparum 3D7; type: cell-based; outline: as §2
# [21] = Chemical stability in water assessed as tetraoxane recovery after 7 days; type: physicochemical; conditions: read-out: Stability
# [22] = system: Salmonella typhimurium; assay: Genotoxicity against Salmonella Typhimurium NM2009 assessed as induction of umu operon expression; type: toxicity, organism-based; conditions: salmonella enterica subsp. enterica serovar typhimurium
# [23] = Cytotoxicity against african green monkey Vero cells by resazurin reduction assay; type: cell-based; conditions: chlorocebus sabaeus, read-out: TC50 (the source's name); outline: as §4
# [24] = system: Salmonella typhimurium; assay: Genotoxicity against Salmonella Typhimurium NM2009 assessed as induction of umu operon expression in presence of rat liver S9 fraction; type: toxicity, organism-based; conditions: salmonella enterica subsp. enterica serovar typhimurium; outline: as §3
# [25] = Cytotoxicity against rat H9c(2-1) cells by resazurin reduction assay; type: cell-based; conditions: read-out: TC50 (the source's name); outline: as §4
# [26] = Cytotoxicity against human MRC5 cells by resazurin reduction assay; type: cell-based; conditions: read-out: TC50 (the source's name); outline: as §4
# [27] = Cytotoxicity against rat L6 cells by resazurin reduction assay; type: cell-based; conditions: read-out: TC50 (the source's name); outline: as §4
# [28] = Chemical stability in phosphate buffer assessed as tetraoxane recovery at pH 7.4 after 16 hrs; type: physicochemical; conditions: read-out: Stability
# [29] = system: Salmonella typhimurium; assay: Genotoxicity against Salmonella Typhimurium TA 1535/pSK1002 assessed as induction of umu operon expression; type: toxicity, organism-based; conditions: salmonella enterica subsp. enterica serovar typhimurium
# [30] = Therapeutic index, ratio of TOX50 for african green monkey (Cercopithecus aethiops) Vero cells to IC50 Plasmodium falciparum 3D7; type: cell-based; outline: as §2
# [31] = system: Plasmodium falciparum; assay: Antimalarial activity against Plasmodium falciparum
# [32] = system: Plasmodium berghei; assay: Antimalarial activity against Plasmodium berghei ANKA infected mice (Mus musculus) by peroral dose; type: functional; conditions: po
structure (smiles),measurement,setting,value
CCN(CC)Cc1cc(Nc2ccnc3cc(Cl)ccc23)ccc1O,IC50,[1],6.1 nM
same,IC50,[2],6.4 nM
same,IC50,[3],10.2 nM
same,IC50,[4],4.7 nM
same,IC50,[5],5.9 nM
same,IC50,[6],4.5 nM
same,IC50,[7],7.7 nM
O=S(=O)(c1ccc(Cl)cc1)N1CCC2(CC1)OOC1(OO2)C2CC3CC(C2)CC1C3,IC50,[8],22.7 nM
CS(=O)(=O)N1CCC2(CC1)OOC1(CCCCCCCCCCC1)OO2,IC50,[8],27.8 nM
O=S(=O)(c1ccc(C(F)(F)F)cc1)N1CCC2(CC1)OOC1(OO2)C2CC3CC(C2)CC1C3,IC50,[8],20.7 nM
O=C(N1CCOCC1)N1CCC2(CC1)OOC1(OO2)C2CC3CC(C2)CC1C3,IC50,[8],4.7 nM
O=S(=O)(CC(F)(F)F)N1CCC2(CC1)OOC1(OO2)C2CC3CC(C2)CC1C3,IC50,[8],14.3 nM
O=C(CCc1ccc(S(=O)(=O)N2CCC3(CC2)OOC2(OO3)C3CC4CC(C3)CC2C4)cc1)NCCCCNc1ccc([N+](=O)[O-])c2nonc12,IC50,[8],16 nM
O=S(=O)(c1ccccc1)N1CCC2(CC1)COC1(OO2)C2CC3CC(C2)CC1C3 (centres undefined),remaining at 8 h,[9],84.9%
same,remaining at 48 h,[10],43.2%
same,remaining at 4 h,[11],96.8%
same,remaining at 24 h,[12],56.7%
CC(C)S(=O)(=O)N1CCC2(CC1)OOC1(OO2)C2CC3CC(C2)CC1C3,IC50,[8],5.87 nM
CCS(=O)(=O)N1CCC2(CC1)OOC1(OO2)C2CC3CC(C2)CC1C3,IC50,[1],3 nM
same,IC50,[2],2.4 nM
same,TI,[13],> 9090
same,Activity,[14],0.98
same,remaining at 168 h,[15],92.3%
same,remaining at 168 h,[16],96.2%
same,TI,[17],> 9090
same,CC50,[18],> 50000 nM
same,IC50,[8],5.55 nM
same,TI,[19],5640
same,TI,[20],> 9090
same,remaining at 168 h,[21],97.8%
same,Activity,[22],1.07
same,IC50,[3],3 nM
same,CC50,[23],> 50000 nM
same,Activity,[24],0.95
same,IC50,[4],1.9 nM
same,CC50,[25],> 50000 nM
same,CC50,[26],> 50000 nM
same,CC50,[27],31000 nM
same,remaining at 16 h,[28],93.2%
same,IC50,[5],3.8 nM
same,Activity,[29],1.03
same,TI,[30],> 9090
same,IC50,[6],3 nM
same,IC50,[7],2.7 nM
CS(=O)(=O)N1CCC2(CC1)OOC1(OO2)C2CC3CC(C2)CC1C3,IC50,[8],10.2 nM
O=S(=O)(c1ccccc1)N1CCC2(CC1)OOC1(CCCCCCCCCCC1)OO2,IC50,[8],131 nM
CCS(=O)(=O)N1C2CCC1CC1(C2)OOC2(OO1)C1CC3CC(C1)CC2C3 (centres undefined),IC50,[8],60.6 nM
O=S(=O)(c1ccccc1)N1CCC2(CC1)OCC1(OO2)C2CC3CC(C2)CC1C3 (centres undefined),IC50,[8],> 1000 nM
O=S(=O)(C1CC1)N1CCC2(CC1)OOC1(OO2)C2CC3CC(C2)CC1C3,TI,[13],> 14300
same,Activity,[14],0.99
same,TI,[17],> 14300
same,CC50,[18],> 50000 nM
same,IC50,[8],3.52 nM
same,TI,[19],> 14300
same,TI,[20],> 14300
same,Activity,[22],1.09
same,CC50,[23],> 50000 nM
same,Activity,[24],1.07
same,CC50,[25],> 50000 nM
same,CC50,[26],> 50000 nM
same,CC50,[27],> 50000 nM
same,Activity,[29],1.05
same,TI,[30],> 14300
O=S(=O)(c1ccccc1)N1CCC2(CC1)OOC1(O2)C2CC3CC(C2)CC1C3 (centres undefined),remaining at 8 h,[9],9%
same,remaining at 48 h,[10],0%
same,remaining at 4 h,[11],11%
same,IC50,[8],4.98 nM
same,remaining at 24 h,[12],2.6%
O=S(=O)(c1ccc(F)cc1)N1CCC2(CC1)OOC1(OO2)C2CC3CC(C2)CC1C3,IC50,[8],16.7 nM
O=S(=O)(c1ccccc1)N1CCC2(CC1)OOC1(OO2)C2CC3CC(C2)CC1C3,remaining at 8 h,[9],80.5%
same,remaining at 48 h,[10],69%
same,remaining at 4 h,[11],88.7%
same,IC50,[8],5.46 nM
same,remaining at 24 h,[12],72%
O=C(CC1CCC2(CC1)OOC1(OO2)C2CC3CC(C2)CC1C3)N1CCOCC1 (centres undefined),Activity,[14],0.98
same,Activity,[22],1.22
same,Activity,[24],1.02
same,IC50,[31],5.2 nM
same,Activity,[29],1.04
CC(C)S(=O)(=O)N1CCC2(CC1)OOC1(CCCCCCCCCCC1)OO2,IC50,[8],86.4 nM
CCS(=O)(=O)N1CCC2(CC1)OOC1(CCCCCCCCCCC1)OO2,IC50,[8],29.1 nM
"C[C@H]1[C@H](OC(=O)CCC(=O)O)O[C@@H]2OC3(C)CC[C@H]4[C@H](C)CC[C@@H]1[C@@]24OO3 (single isomer, unassigned) [SODIUM ARESUNATE]",IC50,[8],0.6 nM
same,IC50,[3],0.7 nM
Nc1ccc2cc3ccccc3cc2c1 [2-AMINOANTHRACENE],Activity,[14],7.34
same,Activity,[22],1.08
same,Activity,[24],6.09
same,Activity,[29],1.1
C[C@@H]1CC[C@H]2[C@@H](C)C(=O)O[C@@H]3O[C@@]4(C)CC[C@@H]1[C@]32OO4 [ARTEMISININ],IC50,[8],9.2 nM
same,ED50,[32],8.42 mg/kg
